The subject of experiment [1] is Mus musculus. Nature of the experiment: Antitumor activity against L1210 leukemia was determined at 5 mg/kg dose given on 1, 5, 9 days after tumor implantation in mice. Type of experiment: functional, organism-based. More on the design: dose 5 mg/kg. The essentials: (§1)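 Male BDF1 mice (18–20 g) inoculated ip with 10^6 L1210/0 or P388 ascites leukemia cells on day 0. Test compound given ip on days 1, 5 and 9; dosing stopped after two doses if over half of the animals had died by day 9. Deaths recorded over 60 days. %T/C = mean survival of treated mice that died ÷ mean survival of untreated tumour-bearing controls. Long-term survivors also counted.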

The test system of experiment [2] is Mus musculus. Nature of the experiment: Antitumor activity against P388 leukemia was determined at 5 mg/kg dose given on 1, 5, 9 days after tumor implantation in mice. Type of experiment: functional, organism-based. More on the design: dose 5 mg/kg. The essentials:
as §1

Experiment [3] concerns L1210. Nature of the experiment: In vitro cytotoxicity in L1210 leukemia resistant to cisplatin. The conditions noted are these: read-out: ID50 (the source's name). It counts as functional, Mus musculus. The method, boiled down: (§2)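 L1210 murine leukaemia (sensitive, 40–60-fold DDP-resistant, or 30-fold [Pt(R,R-dach)SO4]-resistant) grown in suspension in McCoy's 5A with 5% horse serum and glutamine. Cells at 5 × 10^4/mL exposed 72 h to 0.01–10 μg/mL (final) compound, from DMF stock diluted in saline (≤0.5% DMF) or water for malonates. Cells Coulter-counted; ID50 from % growth inhibition.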

Experiment [4] has as its system L1210. Nature of the experiment: In vitro cytotoxicity in L1210 leukemia sensitive to cisplatin. Type of experiment: functional, Mus musculus. The note with it: read-out: ID50 (the source's name). The essentials: as §2

Several values for one entry are separate records, joined by “and”; a condition that tells them apart may be missing. Equal entries are not always repeated.

What is called T/C is the ratio of treated to control.

Regarding CISPLATIN, the T/C in experiment [1] worked out at 210%; in experiment [2], 170%.

As to `CC(C)(N)CCC(C)(C)N`, the IC50 in experiment [3] (Mus musculus, L1210) is 9.09 µM; in experiment [3], 5.53 µM; in experiment [4] it was 6.2 µM and 0.98 µM.
